Test results: ChEMBL document CHEMBL1131454 (J Med Chem, 1998)

Key:
[1] = biological target: T1, Progesterone receptor (Homo sapiens) (UniProt P06401); experiment: Human progesterone receptor (hPR) antagonist efficacy was determined as a function (%) of maximal inhibition of progesterone at EC50 value.; format: functional
T1 sequence (whole entry): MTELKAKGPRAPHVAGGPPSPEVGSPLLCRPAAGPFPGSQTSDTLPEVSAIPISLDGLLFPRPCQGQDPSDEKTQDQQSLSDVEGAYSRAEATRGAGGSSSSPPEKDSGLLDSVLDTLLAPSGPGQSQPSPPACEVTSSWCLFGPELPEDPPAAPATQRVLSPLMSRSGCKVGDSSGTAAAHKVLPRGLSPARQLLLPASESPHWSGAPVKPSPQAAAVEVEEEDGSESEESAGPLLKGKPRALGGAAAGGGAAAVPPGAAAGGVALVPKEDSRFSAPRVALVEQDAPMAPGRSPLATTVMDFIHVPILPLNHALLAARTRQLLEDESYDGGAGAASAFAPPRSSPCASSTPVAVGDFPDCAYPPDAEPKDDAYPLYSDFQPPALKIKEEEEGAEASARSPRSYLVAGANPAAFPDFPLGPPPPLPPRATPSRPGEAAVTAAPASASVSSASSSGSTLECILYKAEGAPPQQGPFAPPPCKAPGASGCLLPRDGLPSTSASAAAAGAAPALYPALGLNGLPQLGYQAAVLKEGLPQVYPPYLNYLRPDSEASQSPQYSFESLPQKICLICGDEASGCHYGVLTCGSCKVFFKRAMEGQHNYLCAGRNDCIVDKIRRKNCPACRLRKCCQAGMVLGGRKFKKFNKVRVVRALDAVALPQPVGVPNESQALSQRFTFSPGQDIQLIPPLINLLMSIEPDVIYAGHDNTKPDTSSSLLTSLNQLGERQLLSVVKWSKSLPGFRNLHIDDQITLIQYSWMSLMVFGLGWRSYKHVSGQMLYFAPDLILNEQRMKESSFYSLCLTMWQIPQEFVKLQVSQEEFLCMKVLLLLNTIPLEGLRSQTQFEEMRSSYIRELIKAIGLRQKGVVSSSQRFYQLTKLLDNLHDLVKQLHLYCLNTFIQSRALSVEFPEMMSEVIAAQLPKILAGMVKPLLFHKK
Summary of the method: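 hPR antagonist-mode cotransfection in CV-1 cells transiently transfected by calcium phosphate coprecipitation with hPR plasmid, MTV-LUC reporter, pRS-β-Gal and filler DNA. […] Values come from one, two, or at least three experiments in triplicate.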

Glucocorticoid receptor [2] = biological target: T2, Glucocorticoid receptor (Homo sapiens, UniProt P04150)
T2 sequence (P04150 whole entry): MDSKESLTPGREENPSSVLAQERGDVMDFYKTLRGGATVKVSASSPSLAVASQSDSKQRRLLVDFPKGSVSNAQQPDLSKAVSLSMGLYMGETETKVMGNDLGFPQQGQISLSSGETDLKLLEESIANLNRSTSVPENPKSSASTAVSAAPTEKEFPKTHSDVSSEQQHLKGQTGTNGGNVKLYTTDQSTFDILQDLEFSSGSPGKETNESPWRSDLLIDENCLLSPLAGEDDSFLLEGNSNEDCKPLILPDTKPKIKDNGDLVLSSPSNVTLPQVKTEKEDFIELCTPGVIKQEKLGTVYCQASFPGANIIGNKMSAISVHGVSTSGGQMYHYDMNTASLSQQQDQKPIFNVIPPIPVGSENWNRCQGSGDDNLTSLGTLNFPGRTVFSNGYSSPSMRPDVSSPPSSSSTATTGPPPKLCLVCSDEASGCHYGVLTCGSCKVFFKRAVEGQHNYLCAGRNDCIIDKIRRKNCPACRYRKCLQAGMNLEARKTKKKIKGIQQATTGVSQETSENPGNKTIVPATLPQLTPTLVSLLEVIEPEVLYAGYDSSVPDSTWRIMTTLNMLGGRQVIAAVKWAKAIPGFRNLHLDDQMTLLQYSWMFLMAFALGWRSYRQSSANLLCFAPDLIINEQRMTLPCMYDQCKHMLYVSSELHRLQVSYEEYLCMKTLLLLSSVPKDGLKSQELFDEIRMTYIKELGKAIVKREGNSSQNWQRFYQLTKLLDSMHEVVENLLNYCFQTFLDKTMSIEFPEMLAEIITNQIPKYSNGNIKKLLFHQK

Progesterone receptor [3] = biological target: T3, Progesterone receptor (Homo sapiens, UniProt P06401); experiment: The binding affinity on Human progesterone receptor (hPR-A) using progesterone as radioligand.
T3 sequence (P06401 whole entry): T1 sequence (whole entry)

Progesterone receptor [4] = biological target: T3, Progesterone receptor; experiment: Agonistic activity to the human progesterone receptor (hPR)assayed in CV-1 cells in cotransfection assay.; format: functional, cell-based
Androgen receptor = biological target: T4, Androgen receptor (Homo sapiens, UniProt P10275)
T4 sequence (P10275 whole entry): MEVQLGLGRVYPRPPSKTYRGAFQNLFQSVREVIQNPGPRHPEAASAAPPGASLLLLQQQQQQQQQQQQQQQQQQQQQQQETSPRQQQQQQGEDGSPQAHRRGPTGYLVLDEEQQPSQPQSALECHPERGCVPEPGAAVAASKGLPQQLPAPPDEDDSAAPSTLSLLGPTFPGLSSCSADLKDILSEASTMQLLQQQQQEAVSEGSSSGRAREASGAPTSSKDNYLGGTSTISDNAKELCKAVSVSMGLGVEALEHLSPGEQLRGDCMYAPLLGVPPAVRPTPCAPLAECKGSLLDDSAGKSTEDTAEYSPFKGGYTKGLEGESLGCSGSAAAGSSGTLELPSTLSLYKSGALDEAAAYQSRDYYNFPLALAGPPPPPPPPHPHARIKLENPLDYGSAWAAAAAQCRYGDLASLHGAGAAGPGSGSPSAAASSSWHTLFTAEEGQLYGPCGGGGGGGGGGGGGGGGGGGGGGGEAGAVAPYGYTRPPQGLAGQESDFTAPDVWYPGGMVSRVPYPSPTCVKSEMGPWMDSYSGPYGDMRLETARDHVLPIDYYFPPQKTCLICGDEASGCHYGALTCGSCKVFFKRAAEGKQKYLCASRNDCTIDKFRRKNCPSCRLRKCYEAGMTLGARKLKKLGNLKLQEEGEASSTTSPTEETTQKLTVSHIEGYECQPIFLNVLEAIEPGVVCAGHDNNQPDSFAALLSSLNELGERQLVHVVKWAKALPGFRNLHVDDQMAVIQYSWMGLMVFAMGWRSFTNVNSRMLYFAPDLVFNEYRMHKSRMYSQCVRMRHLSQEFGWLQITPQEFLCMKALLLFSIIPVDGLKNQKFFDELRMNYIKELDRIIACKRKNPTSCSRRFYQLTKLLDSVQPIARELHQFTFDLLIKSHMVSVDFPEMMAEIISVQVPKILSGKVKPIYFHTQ

Progesterone receptor [5] = biological target: T3, Progesterone receptor; experiment: Antagonistic activity was determined in Human progesterone receptor(hPR) of CV-1 cells in cotransfection assay.; format: functional, cell-based
Glucocorticoid receptor [6] = biological target: T2, Glucocorticoid receptor; remark: listed apart in the source

| Compound | Efficacy [1] [%] | IC50 (Glucocorticoid receptor [2]) [nM] | Ki (Progesterone receptor [3]) [nM] | EC50 (Progesterone receptor [4]) [nM] | IC50 (Androgen receptor) [nM] | IC50 (Progesterone receptor [5]) [nM] | Ki (Glucocorticoid receptor [6]) [nM] |
| --- | --- | --- | --- | --- | --- | --- | --- |
| CC1=CC(C)(C)Nc2ccc3c(c21)C(c1cccc(C(F)(F)F)c1)Oc1ccccc1-3 (centres undefined) | < 20 | 505 | 2.6 | 13 | 315 | > 10000 | 44 |
| CC1=CC(C)(C)Nc2ccc3c(c21)C(c1ccc(Cl)cc1)Oc1ccccc1-3 (centres undefined) | 31 | 339 | 0.7 | 14 | 1550 | 600 | 152 |
| CC1=CC(C)(C)Nc2ccc3c(c21)C(c1ccc(Cl)c(C)c1)Oc1ccccc1-3 (centres undefined) | < 20 | 275 | 1.2 | 14 | 1430 | > 10000 | 147 |
| CC1=CC(C)(C)Nc2ccc3c(c21)C(c1cccc(Cl)c1)Oc1ccccc1-3 (centres undefined) | 37 | 136 | 0.43 | 18 | 253 | 930 | 58 |
| CC1=CC(C)(C)Nc2ccc3c(c21)C(c1cccc(Br)c1)Oc1ccccc1-3 (centres undefined) | 41 | 266 | 1.1 | 8 | 401 | 1140 | 34 |
| CC1=CC(C)(C)Nc2ccc3c(c21)C(c1ccc(C)cc1)Oc1ccccc1-3 (centres undefined) | 38 | 294 | 2.3 | 37 | 1240 | 250 | 80 |

Next, values leading:

| Efficacy [1] [%] | IC50 (Glucocorticoid receptor [2]) [nM] | Ki (Progesterone receptor [3]) [nM] | EC50 (Progesterone receptor [4]) [nM] | IC50 (Androgen receptor) [nM] | IC50 (Progesterone receptor [5]) [nM] | Ki (Glucocorticoid receptor [6]) [nM] | Compound |
| --- | --- | --- | --- | --- | --- | --- | --- |
| < 20 | 225 | 1.7 | 50 | 1090 | > 10000 | 100 | CC1=CC(C)(C)Nc2ccc3c(c21)C(c1cc(Cl)cc(Cl)c1)Oc1ccccc1-3 (centres undefined) |
| 42 | 115 | 0.55 | 14 | 481 | 3140 | 67 | CC1=CC(C)(C)Nc2ccc3c(c21)C(c1ccc(Br)cc1)Oc1ccccc1-3 (centres undefined) |
| < 20 | 185 | 1.8 | 16 | 1220 | > 10000 | 60 | CC1=CC(C)(C)Nc2ccc3c(c21)C(c1ccc(C)c(F)c1)Oc1ccccc1-3 (centres undefined) |
| 31 | 166 | 0.87 | 17 | 1240 | 1100 | 42 | CC1=CC(C)(C)Nc2ccc3c(c21)C(c1cc(C)cc(Br)c1)Oc1ccccc1-3 (centres undefined) |
| < 20 | 171 | 0.41 | 17 | 2200 | > 10000 | 39 | CC1=CC(C)(C)Nc2ccc3c(c21)C(c1ccc(Cl)c(F)c1)Oc1ccccc1-3 (centres undefined) |
| 42 | 80 | 3.4 | 18 | 946 | 720 | 59 | CC1=CC(C)(C)Nc2ccc3c(c21)C(c1ccc(Cl)c(Cl)c1)Oc1ccccc1-3 (centres undefined) |
